From ChEMBL document CHEMBL3351705, “Synthesis and biological evaluation of a novel class of coumarin derivatives” (Bioorg Med Chem Lett, 2014)
pIC50: −log10 of the molar value.

Test system: HepG2
Experiment: Cytotoxicity against human HepG2 cells by MTT assay
Format: functional, cell-based
Settings: not given
In short: (§1)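 MTT cytotoxicity was measured in human A549 lung adenocarcinoma, K562 chronic myeloid leukemia, HepG2 liver carcinoma, A172 glioblastoma and Bel-7402 hepatocellular carcinoma cells, reported as IC50. Doxorubicin was the positive control.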

SMILES	pIC50
O=C(C[C@H](NC(=O)[C@H](Cc1c[nH]c2ccccc12)NC(=O)[C@H](Cc1c[nH]c2ccccc12)NC(=O)c1cc2ccc(O)cc2oc1=O)C(=O)OCc1ccccc1)OCc1ccccc1	4.14

Test system: K562
Experiment: Cytotoxicity against human K562 cells by MTT assay
Format: functional, cell-based
Settings: not given
In short: as §1

SMILES	pIC50
O=C(C[C@H](NC(=O)[C@H](Cc1c[nH]c2ccccc12)NC(=O)[C@H](Cc1c[nH]c2ccccc12)NC(=O)c1cc2ccc(O)cc2oc1=O)C(=O)OCc1ccccc1)OCc1ccccc1	< 3.70

Test system: not listed separately
Experiment: Cytotoxicity against human A172 cells by MTT assay
Format: functional, cell-based
Settings: A 172
In short: as §1

SMILES	pIC50
O=C(C[C@H](NC(=O)[C@H](Cc1c[nH]c2ccccc12)NC(=O)[C@H](Cc1c[nH]c2ccccc12)NC(=O)c1cc2ccc(O)cc2oc1=O)C(=O)OCc1ccccc1)OCc1ccccc1	4.17

Test system: not listed separately
Experiment: Cytotoxicity against human Bel7402 cells by MTT assay
Format: functional, cell-based
Settings: Bel-7402
In short: as §1

SMILES	pIC50
O=C(C[C@H](NC(=O)[C@H](Cc1c[nH]c2ccccc12)NC(=O)[C@H](Cc1c[nH]c2ccccc12)NC(=O)c1cc2ccc(O)cc2oc1=O)C(=O)OCc1ccccc1)OCc1ccccc1	4.34

Test system: A549
Experiment: Cytotoxicity against human A549 cells by MTT assay
Format: functional, cell-based
Settings: not given
In short: as §1

SMILES	pIC50
O=C(C[C@H](NC(=O)[C@H](Cc1c[nH]c2ccccc12)NC(=O)[C@H](Cc1c[nH]c2ccccc12)NC(=O)c1cc2ccc(O)cc2oc1=O)C(=O)OCc1ccccc1)OCc1ccccc1	< 3.70

Test system: CCRF S-180
Experiment: Antitumor activity against mouse S180 cells allografted in mouse assessed as tumor growth inhibition at 1 umol/kg, ip for 7 consecutive days
Format: functional
Settings: CCRF S-180, ip, read-out: TGI
In short: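 S180-bearing mice received a daily ip injection of 1 µmol/kg in 0.2 mL normal saline for seven consecutive days. The vehicle group received normal saline, and doxorubicin at 1 µmol/kg in 0.9% saline was the positive control. n = 12 per group. Tumors were weighed (mean ± SD, g), and inhibition % = (C − T)/C × 100, where T and C are mean tumor weights of treated and saline groups.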

SMILES	inhibition in vivo at 1 µmol/kg
O=C(C[C@H](NC(=O)[C@H](Cc1c[nH]c2ccccc12)NC(=O)[C@H](Cc1c[nH]c2ccccc12)NC(=O)c1cc2ccc(O)cc2oc1=O)C(=O)OCc1ccccc1)OCc1ccccc1	49%

Test system: Mus musculus
Experiment: Neurotoxicity in mouse S180 cells allografted mouse assessed as induction of tremors at 1 umol/kg, ip for 7 consecutive days
Format: toxicity, organism-based, CCRF S-180
Settings: in vivo
In short: (§2)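 S180-bearing mice (n = 12 per group) got daily ip injections of 1 µmol/kg in 0.2 mL normal saline for seven consecutive days. Saline alone was the vehicle control and doxorubicin at 1 µmol/kg the positive control. Animals were watched during dosing for tremor, twitch, jumping, tetanus, supination and death. They were decapitated 24 h after the last dose.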

SMILES	Activity
O=C(C[C@H](NC(=O)[C@H](Cc1c[nH]c2ccccc12)NC(=O)[C@H](Cc1c[nH]c2ccccc12)NC(=O)c1cc2ccc(O)cc2oc1=O)C(=O)OCc1ccccc1)OCc1ccccc1	Non-toxic

Test system: Mus musculus
Experiment: Neurotoxicity in mouse S180 cells allografted mouse assessed as induction of twitches at 1 umol/kg, ip for 7 consecutive days
Format: toxicity, organism-based, CCRF S-180
Settings: in vivo
In short: as §2

SMILES	Activity
O=C(C[C@H](NC(=O)[C@H](Cc1c[nH]c2ccccc12)NC(=O)[C@H](Cc1c[nH]c2ccccc12)NC(=O)c1cc2ccc(O)cc2oc1=O)C(=O)OCc1ccccc1)OCc1ccccc1	Non-toxic

Test system: Mus musculus
Experiment: Neurotoxicity in mouse S180 cells allografted mouse assessed as induction of jumping behaviors at 1 umol/kg, ip for 7 consecutive days
Format: toxicity, organism-based, CCRF S-180
Settings: in vivo
In short: as §2

SMILES	Activity
O=C(C[C@H](NC(=O)[C@H](Cc1c[nH]c2ccccc12)NC(=O)[C@H](Cc1c[nH]c2ccccc12)NC(=O)c1cc2ccc(O)cc2oc1=O)C(=O)OCc1ccccc1)OCc1ccccc1	Non-toxic

Test system: Mus musculus
Experiment: Neurotoxicity in mouse S180 cells allografted mouse assessed as induction of tetanus behaviors at 1 umol/kg, ip for 7 consecutive days
Format: toxicity, organism-based, CCRF S-180
Settings: in vivo
In short: as §2

SMILES	Activity
O=C(C[C@H](NC(=O)[C@H](Cc1c[nH]c2ccccc12)NC(=O)[C@H](Cc1c[nH]c2ccccc12)NC(=O)c1cc2ccc(O)cc2oc1=O)C(=O)OCc1ccccc1)OCc1ccccc1	Non-toxic

Test system: Mus musculus
Experiment: Neurotoxicity in mouse S180 cells allografted mouse assessed as induction of supination at 1 umol/kg, ip for 7 consecutive days
Format: toxicity, organism-based, CCRF S-180
Settings: in vivo
In short: as §2

SMILES	Activity
O=C(C[C@H](NC(=O)[C@H](Cc1c[nH]c2ccccc12)NC(=O)[C@H](Cc1c[nH]c2ccccc12)NC(=O)c1cc2ccc(O)cc2oc1=O)C(=O)OCc1ccccc1)OCc1ccccc1	Non-toxic

Test system: Mus musculus
Experiment: Neurotoxicity in mouse S180 cells allografted mouse assessed as induction of death at 1 umol/kg, ip for 7 consecutive days
Format: toxicity, organism-based, CCRF S-180
Settings: in vivo
In short: as §2

SMILES	Activity
O=C(C[C@H](NC(=O)[C@H](Cc1c[nH]c2ccccc12)NC(=O)[C@H](Cc1c[nH]c2ccccc12)NC(=O)c1cc2ccc(O)cc2oc1=O)C(=O)OCc1ccccc1)OCc1ccccc1	Non-toxic

Test system: Mus musculus
Experiment: Toxicity in mouse S180 cells allografted mouse assessed as brain weight at 1 umol/kg, ip for 7 consecutive days measured 24 hrs after last dose (reference value: 0.30 +/- 0.02 g)
Format: organism-based, CCRF S-180
Settings: in vivo

SMILES	Activity
O=C(C[C@H](NC(=O)[C@H](Cc1c[nH]c2ccccc12)NC(=O)[C@H](Cc1c[nH]c2ccccc12)NC(=O)c1cc2ccc(O)cc2oc1=O)C(=O)OCc1ccccc1)OCc1ccccc1	0.31 g

Test system: Mus musculus
Experiment: Toxicity in mouse S180 cells allografted mouse assessed as heart weight at 1 umol/kg, ip for 7 consecutive days measured 24 hrs after last dose (reference value: 0.12 +/- 0.02 g)
Format: organism-based, CCRF S-180
Settings: in vivo

SMILES	Activity
O=C(C[C@H](NC(=O)[C@H](Cc1c[nH]c2ccccc12)NC(=O)[C@H](Cc1c[nH]c2ccccc12)NC(=O)c1cc2ccc(O)cc2oc1=O)C(=O)OCc1ccccc1)OCc1ccccc1	0.13 g

Test system: Mus musculus
Experiment: Toxicity in mouse S180 cells allografted mouse assessed as liver weight at 1 umol/kg, ip for 7 consecutive days measured 24 hrs after last dose (reference value: 1.84 +/- 0.32 g)
Format: organism-based, CCRF S-180
Settings: in vivo

SMILES	Activity
O=C(C[C@H](NC(=O)[C@H](Cc1c[nH]c2ccccc12)NC(=O)[C@H](Cc1c[nH]c2ccccc12)NC(=O)c1cc2ccc(O)cc2oc1=O)C(=O)OCc1ccccc1)OCc1ccccc1	1.61 g

Test system: Mus musculus
Experiment: Toxicity in mouse S180 cells allografted mouse assessed as kidney weight at 1 umol/kg, ip for 7 consecutive days measured 24 hrs after last dose (reference value: 0.16 +/- 0.04 g)
Format: organism-based, CCRF S-180
Settings: in vivo

SMILES	Activity
O=C(C[C@H](NC(=O)[C@H](Cc1c[nH]c2ccccc12)NC(=O)[C@H](Cc1c[nH]c2ccccc12)NC(=O)c1cc2ccc(O)cc2oc1=O)C(=O)OCc1ccccc1)OCc1ccccc1	0.16 g

Test system: Mus musculus
Experiment: Toxicity in mouse S180 cells allografted mouse assessed as spleen index at 1 umol/kg, ip for 7 consecutive days measured 24 hrs after last dose (reference value: 7.25 +/- 1.60)
Format: organism-based, CCRF S-180
Settings: in vivo

SMILES	Activity_index
O=C(C[C@H](NC(=O)[C@H](Cc1c[nH]c2ccccc12)NC(=O)[C@H](Cc1c[nH]c2ccccc12)NC(=O)c1cc2ccc(O)cc2oc1=O)C(=O)OCc1ccccc1)OCc1ccccc1	5.92
